Measured values of several laboratories.
Each line is one published result; the experiments were not run side by side.
Effect on: enzyme activity
Mode: inhibitor
FGFR1: Fibroblast growth factor receptor 1 (FGFR1, Homo sapiens, UniProt P11362)

CC(C)(O)[C@H]1CC[C@H](Nc2ccc3ncc(-c4cccc(C(F)(F)F)c4)n3n2)CC1 — remaining activity (FGFR1; 1 µM): 97%
COc1cc(Nc2cnc(C#N)c(O[C@H](C)CN(C)C)n2)ncc1-c1cnn(C)c1 — remaining activity (FGFR1; radiometric; 1 µM): 107%
Cc1cnc(NC2CCOCC2)nc1-n1cnc(C(=O)NC(CN)c2cc(F)cc(Cl)c2)c1 (stereo not drawn) — remaining activity (FGFR1; radiometric; 1 µM): 118%
O=C(Nc1cnn(-c2csc(C(=O)NC3COC3)c2)c1)Nc1ccccc1Cl — remaining activity (FGFR1; 5 µM): 95.9%
CC(C)(C)c1nc(-c2cccc(NS(=O)(=O)c3c(F)cccc3F)c2F)c(-c2ccnc(N)n2)s1 — remaining activity (FGFR1; radiometric; 1 µM): 89%
CCCOc1ccc(OC)c(F)c1C(=O)c1ccc(C(=O)N[C@@H]2CNC[C@H]2NC(=O)c2ccc3[nH]ncc3c2)cc1 — remaining activity (Fibroblast growth factor receptor 1 (FGFR1, Homo sapiens, UniProt P11362, V561M); 10 µM): 23%
Cc1[nH]c(/C=C2\C(=O)Nc3ccc(F)cc32)c(C)c1C(=O)N[C@H]1CCN(C(=O)N(C)C)C1 — remaining activity (FGFR1; 1 µM): 90%
CC(C)(C)C(=O)c1sc(NC2CCCCC2)nc1N — remaining activity (FGFR1; 10 µM): 87%
Oc1cccc(-c2nc(N3CCOCC3)c3oc4ncccc4c3n2)c1 — remaining activity (FGFR1; 10 µM): 118%
CCN(CC)c1ccc(C2=NNC(=O)CC2C)cc1[N+](=O)[O-] (stereo not drawn) — remaining activity (FGFR1; 10 µM): 90%
CCN(CC)CCNC(=O)c1c(C)[nH]c(/C=C2\C(=O)Nc3ccc(F)cc32)c1C — remaining activity (FGFR1; 1 µM): 22%
Cn1c(=O)n(-c2ccc(C(C)(C)C#N)cc2)c2c3cc(-c4cnc5ccccc5c4)ccc3ncc21 — remaining activity (FGFR1; 10 µM): 106%
